pEC50, pIC50: −log10 of the molar value.
Key:
[1] = Cytotoxicity against HEL cells assessed as change in cellular morphology by microscopic analysis; format: cell-based; details: human, read-out: MIC
Procedure, shortened: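 Uninfected HEL monolayers were exposed to compound. Minimal cytotoxic concentration is the concentration causing microscopically visible alteration of cell morphology.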

[2] = test system: Human immunodeficiency virus 2; experiment: Antiviral activity against Human immunodeficiency virus type 2 ROD infected in human CEM cells assessed as inhibition of virus-induced giant cell formation after 4 to 5 days by microscopic analysis; format: functional, organism-based, ISOLATE ROD, CCRF-CEM
Procedure, shortened: (§1)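 CEM cells (~3×10^5/mL) were infected with 100 CCID50/mL HIV-1 IIIB or HIV-2 ROD with compound dilutions. After 4–5 days at 37°C, syncytium formation was scored microscopically. EC50 is the concentration inhibiting giant cell formation by 50%.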

HeLa [3] = experiment: Cytostatic activity against human HeLa cells after 72 hrs by coulter counting analysis; format: functional, cell-based
Procedure, shortened: (§2)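 (5-7.5)×10^4 cells/well were incubated with compound at 37°C, for 48 h (L1210) or 72 h (CEM, HeLa), then counted by Coulter counter. IC50 is the concentration inhibiting proliferation by 50%.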

[4] = test system: Human immunodeficiency virus 1; experiment: Antiviral activity against Human immunodeficiency virus 1 3B infected in human CEM cells assessed as inhibition of virus-induced giant cell formation after 4 to 5 days by microscopic analysis; format: functional, organism-based, CCRF-CEM; procedure, shortened: as §1
Human alphaherpesvirus 2 = experiment: Antiviral activity against Herpes simplex virus G infected in HEL cells assessed as inhibition of virus-induced cytopathicity; format: functional, organism-based, strain G
Procedure, shortened: (§3)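 Confluent HEL cell cultures were inoculated with 100 CCID50 of virus in the presence of varying compound concentrations. Cytopathicity or plaque formation was scored once untreated infected controls reached completion. EC50 is the concentration inhibiting virus-induced cytopathicity by 50%.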

Vaccinia virus = experiment: Antiviral activity against Vaccinia virus Lederle infected in HEL cells assessed as inhibition of virus-induced cytopathicity; format: functional, organism-based; details: Orthopoxvirus vaccinia; procedure, shortened: as §3
Human alphaherpesvirus 1 [5] = experiment: Antiviral activity against Herpes simplex virus KOS infected in HEL cells assessed as inhibition of virus-induced cytopathicity; format: functional, organism-based; procedure, shortened: as §3
[6] = (§4) Cytotoxicity against human CEM cells; format: cell-based, CCRF-CEM; details: CEM (CCRF-CEM) cells
CCRF-CEM [7] = experiment: Cytostatic activity against human CEM cells after 72 hrs by coulter counting analysis; format: functional, cell-based; procedure, shortened: as §2
L1210 = experiment: Cytostatic activity against mouse L1210 cells after 48 hrs by coulter counting analysis; format: functional, cell-based; procedure, shortened: as §2
Human alphaherpesvirus 1 [8] = experiment: Antiviral activity against thymidine kinase-deficient acyclovir-resistant Herpes simplex virus KOS infected in HEL cells assessed as inhibition of virus-induced cytopathicity; format: functional, organism-based; details: Human alphaherpesvirus 1, KOS; procedure, shortened: as §3
SiHa [9] = experiment: Antiproliferative activity against human SiHa cells infected with HPV-16 after 96 hrs by trypan blue staining-based Neubauer haemocytometric analysis; format: functional, cell-based
Procedure, shortened: (§5)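 SiHa and HPV16+ M08 vulval keratinocytes (VIN3 biopsy-derived) were seeded at 4×10^3 cells/well; human epidermal keratinocytes (EpiLife medium) at 3.5×10^4 cells/well. All adhered 24 h, then were exposed to 0.1 and 1 μM compound in replicate for 96 h at 37°C. Cells were trypsinised, resuspended in PBS and counted in 0.4% trypan blue on a haemocytometer.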

[10] = Antiproliferative activity against human epidermal keratinocytes after 96 hrs by trypan blue staining-based Neubauer haemocytometric analysis; format: cell-based; details: Keratinocyte; procedure, shortened: as §5
HeLa [11] = experiment: Antiproliferative activity against human HeLa cells infected with HPV-18 after 72 hrs by flow cytometric analysis; format: functional, cell-based
Procedure, shortened: (§6)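 SiHa (HPV16+), HeLa (HPV18+) and C33A (HPV-) cervical carcinoma lines grown in DMEM with 10% FBS at 37°C, 5% CO2. Seeded 4×10^3 cells/well and left to adhere 24 h. Treated in triplicate with 1, 10 and 100 μM of compound formulated in ~1% DMSO/PBS pH 7.4.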

[12] = Antiproliferative activity against human C33A cells after 72 hrs by flow cytometric analysis; format: cell-based, C-33-A; procedure, shortened: as §6
SiHa [13] = experiment: Antiproliferative activity against human SiHa cells infected with HPV-16 after 72 hrs by flow cytometric analysis; format: functional, cell-based; procedure, shortened: as §6
[14] = Antiproliferative activity against human M08 cells infected with HPV-16 after 96 hrs by trypan blue staining-based Neubauer haemocytometric analysis; format: functional, cell-based; details: M08, 96 h; procedure, shortened: as §5
[15] = Prodrug activation assessed as carboxypeptidase Y (unknown origin)-mediated aminoacyl phosphonamidate ester formation at 3 mg at 25 degC up to 12 hrs by [31P]-NMR analysis
Procedure, shortened: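 Compound (3.0 mg) in acetone-d6 plus Trizma buffer pH 7.6 was recorded by 31P NMR at 25°C as control. Carboxypeptidase Y (0.1 mg in Trizma) was then added, and spectra were taken every 7 min over 12 h at 25°C.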

CCRF-CEM [16] = experiment: as §4; format: cell-based; details: ccrf-cem
[17] = test system: Human immunodeficiency virus 1; experiment: microbe, parasite or virus in culture; details: Human immunodeficiency virus 1, 3B, MT2
[18] = Cytotoxicity against human MT2 cells
[19] = Human immunodeficiency virus 2, ISOLATE ROD, CCRF-CEM
[20] = Human immunodeficiency virus 1, 3B, CCRF-CEM
[21] = Human alphaherpesvirus 2, strain G, HEL
[22] = Human alphaherpesvirus 1, KOS, HEL

Structure (SMILES)	MCC [1] [µM]	pEC50 [2, 19]	pIC50 (HeLa [3]; Homo sapiens, HeLa, 72 h)	pEC50 [4, 20]	pEC50 (Human alphaherpesvirus 2; [21])	pEC50 (Vaccinia virus)	pEC50 (Human alphaherpesvirus 1 [5]; [22])	CC50 [6] [µM]	pIC50 (CCRF-CEM [7]; Homo sapiens, CCRF-CEM, 72 h)	pIC50 (L1210; Mus musculus, L1210, 48 h)	pEC50 (Human alphaherpesvirus 1 [8])	pIC50 ([12]; Homo sapiens, C-33-A, 72 h)	other results
C[C@H](NP(=O)(COCCn1cnc2c(N)ncnc21)Oc1cccc2ccccc12)C(=O)OCc1ccccc1 (stereo not given in full)	> 100	7.30	5.80	7.52	8.10	5.02	7.70	0.12	6.92	7.39	6.15	–	–
C[C@H](NP(=O)(COCCn1cnc2c(N)ncnc21)N[C@@H](C)C(=O)OCc1ccccc1)C(=O)OCc1ccccc1	> 100	7.60	6.17	7.40	6.60	5.30	6.15	0.14	6.85	6.68	6.22	–	–
C[C@H](NP(=O)(COCCn1cnc2c(N)ncnc21)N[C@@H](C)C(=O)OCC(C)(C)C)C(=O)OCC(C)(C)C	> 100	7.72	5.80	7.62	6.70	5.57	6.52	0.2	6.70	6.62	6.52	6.08	pIC50 (SiHa [9]): 6.08; pIC50 [10]: 6.52; pIC50 (HeLa [11]; Homo sapiens, HeLa, 72 h): 6.22; pIC50 (SiHa [13]): 6.18; pIC50 [14]: 6.09
C[C@H](NP(=O)(COCCn1cnc2c(N)ncnc21)Oc1ccccc1)C(=O)OCC(C)(C)C (stereo not given in full)	> 100	7.36	5.66	7.25	6.82	5.43	6.22	0.4	6.40	6.82	6.26	–	–
C[C@H](NP(=O)(COCCn1cnc2c(N)ncnc21)Oc1cccc2ccccc12)C(=O)OCC(C)(C)C (stereo not given in full)	> 100	7.72	6.04	7.49	7.00	5.80	6.60	0.045	7.35	7.17	6.70	6.27	pIC50 (SiHa [9]): 7.05; pIC50 [10]: 7.12; pIC50 (HeLa [11]; Homo sapiens, HeLa, 72 h): 6.30; pIC50 (SiHa [13]): 6.22; pIC50 [14]: 7.32
C[C@H](NP(=O)(COCCn1cnc2c(N)ncnc21)Oc1cccc2c1CCCC2)C(=O)OCC(C)(C)C (stereo not given in full)	> 100	8.15	6.35	7.77	7.30	5.89	6.89	0.019	7.72	7.59	6.92	–	Drug metabolism [15]: metabolite_detected
C[C@H](Cn1cnc2c(N)ncnc21)OCP(=O)(N[C@@H](C)C(=O)OCc1ccccc1)N[C@@H](C)C(=O)OCc1ccccc1	> 100	7.85	< 3.30	7.52	5.52	4.70	5.00	6.9	< 3.30	3.92	5.15	–	–
C[C@H](Cn1cnc2c(N)ncnc21)OCP(=O)(N[C@@H](C)C(=O)OCC(C)(C)C)N[C@@H](C)C(=O)OCC(C)(C)C	> 100	8.70	5.40	8.40	6.15	5.22	5.82	1.2	5.92	5.82	5.70	6.15	pIC50 (HeLa [11]; Homo sapiens, HeLa, 72 h): 6.27; pIC50 (SiHa [13]): 6.14
C[C@H](Cn1cnc2c(N)ncnc21)OCP(=O)(N[C@@H](C)C(=O)OCc1ccccc1)Oc1cccc2ccccc12 (stereo not given in full)	> 100	7.96	4.96	7.72	6.15	5.26	5.89	4.4	5.36	5.43	6.10	–	–
C[C@H](Cn1cnc2c(N)ncnc21)OCP(=O)(N[C@@H](C)C(=O)OCC(C)(C)C)Oc1ccccc1 (stereo not given in full)	> 100	7.92	5.10	7.74	6.15	5.10	5.89	2.3	5.64	5.40	6.00	–	–
C[C@H](Cn1cnc2c(N)ncnc21)OCP(=O)(N[C@@H](C)C(=O)OCC(C)(C)C)Oc1cccc2c1CCCC2 (stereo not given in full)	> 100	8.05	5.28	7.96	5.85	4.98	5.85	2	5.70	5.89	5.26	–	–
C[C@H](Cn1cnc2c(N)ncnc21)OCP(=O)(N[C@@H](C)C(=O)OCC(C)(C)C)Oc1cccc2ccccc12 (mixture of isomers)	–	–	–	–	–	–	–	–	–	–	–	–	pIC50 (HeLa [11]; hela): 5.21; pEC50 ([2]; ccrf-cem): 8.40; pIC50 (HeLa [3]; hela): 4.92; pEC50 ([4]; ccrf-cem): 8.52; pEC50 (Human alphaherpesvirus 2; hel): 6.10; pIC50 ([12]; c-33-a): 5.22; pEC50 (Human alphaherpesvirus 1 [5]; hel): 5.70; CC50 (CCRF-CEM [16]): 3.9 µM; pIC50 (CCRF-CEM [7]; ccrf-cem): 5.41; pIC50 (SiHa [13]): 5.11; pIC50 (L1210; l1210): 5.66
C[C@H](Cn1cnc2c(N)ncnc21)OCP(=O)(N[C@@H](C)C(=O)OCC(C)(C)C)Oc1cccc2ccccc12 (stereo in doubt; 15)	> 100	8.15	4.77	–	6.15	5.40	5.82	6.9	5.16	–	5.70	5.12	pIC50 (HeLa [11]; hela): 6.28; pEC50 ([4]; ccrf-cem): 8.05; pIC50 (L1210; l1210): 5.25
Nc1ncnc2c1ncn2CCOCP(=O)(O)O [ADEFOVIR]	> 100	5.09	3.74	5.08	5.20	–	5.33	≥ 50	4.62	5.52	5.15	5.11	–
CC(C)OC(=O)[C@H](C)N[P@](=O)(CO[C@H](C)Cn1cnc2c(N)ncnc21)Oc1ccccc1 [TENOFOVIR ALAFENAMIDE]	–	–	–	–	–	–	–	–	–	–	–	–	pEC50 [17]: 8.30; CC50 [18]: 40 µM
C[C@H](Cn1cnc2c(N)ncnc21)OCP(=O)(O)O [TENOFOVIR ANHYDROUS]	> 100	5.43	4.77	5.41	3.91	< 4.00	3.98	> 500	5.16	4.96	3.82	–	–

Reference: ChEMBL document CHEMBL3232902, “PMPA and PMEA prodrugs for the treatment of HIV infections and human papillomavirus (HPV) associated neoplasia and cancer” (Eur J Med Chem, 2014)
